Data reported in ChEMBL document CHEMBL1142162, “Synergistic interactions of the antiretroviral protease inhibitors saquinavir and ritonavir with chloroquine and mefloquine against Plasmodium falciparum in vitro” (Antimicrob Agents Chemother, 2007).
Activity calls are given as the source filed them. The rule behind the calls is not given here.

Legend:
Type in all cases: functional, organism-based
Plasmodium falciparum [1] = assay: Antimalarial activity against Plasmodium falciparum D10
Outline: (§1)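 P. falciparum clones kept in modified candle jars; triplicate wells holding 100 µl culture (2% hematocrit, 1% parasitemia) plus 100 µl drug dilution or control. Growth read by tritiated hypoxanthine incorporation, media and vehicle controls on each plate. Experiments repeated at least twice; EC50 derived from pooled data of all experiments.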

Plasmodium falciparum [2] = assay: Antimalarial activity against Plasmodium falciparum Dd2; outline: as §1
Plasmodium falciparum [3] = assay: Antimalarial activity against Plasmodium falciparum FAC8; outline: as §1

| Structure (SMILES) | EC50 (Plasmodium falciparum [1]) [nM] | EC50 (Plasmodium falciparum [2]) [nM] | EC50 (Plasmodium falciparum [3]) [nM] | Activity (Plasmodium falciparum [2]) |
| --- | --- | --- | --- | --- |
| CC(C)(C)NC(=O)[C@@H]1C[C@@H]2CCCC[C@@H]2CN1C[C@@H](O)[C@H](Cc1ccccc1)NC(=O)[C@H](CC(N)=O)NC(=O)c1ccc2ccccc2n1 [SAQUINAVIR] | 5500 | 960 |  |  |
| CCN(CC)CCCC(C)Nc1ccnc2cc(Cl)ccc12 (stereo not drawn) [CHLOROQUINE] |  | 55 |  |  |
| CC(C)c1nc(CN(C)C(=O)N[C@H](C(=O)N[C@@H](Cc2ccccc2)C[C@H](O)[C@H](Cc2ccccc2)NC(=O)OCc2cncs2)C(C)C)cs1 [RITONAVIR] | 1100 | 850 | 7000 |  |
| CC(C)CC(=O)N[C@H](C(=O)N[C@H](C(=O)N[C@@H](CC(C)C)[C@@H](O)CC(=O)N[C@@H](C)C(=O)N[C@@H](CC(C)C)[C@@H](O)CC(=O)O)C(C)C)C(C)C [PEPSTATIN] | 14000 |  |  | inactive |
| O[C@@H](c1cc(C(F)(F)F)nc2c(C(F)(F)F)cccc12)[C@H]1CCCCN1 [MEFLOQUINE] | 64 | 60 | 23 |  |
| CC(C)C[C@H](NC(=O)[C@H]1O[C@@H]1C(=O)O)C(=O)NCCCCN=C(N)N [E-64] |  | 2900 |  |  |
| CC(C)C[C@H](NC(=O)[C@@H](O)[C@H](N)Cc1ccccc1)C(=O)O [UBENIMEX] |  | 5100 |  |  |
